Laboratory results as given in ChEMBL document CHEMBL4229392, “An Efficient Buchwald-Hartwig/Reductive Cyclization for the Scaffold Diversification of Halogenated Phenazines: Potent Antibacterial Targeting, Biofilm Eradication, and Prodrug Exploration” (J Med Chem, 2018).
Converted amounts (≈) assume the structure as drawn.

Experiments:
[1] = system: Staphylococcus epidermidis; assay: Antibacterial activity against methicillin-resistant Staphylococcus epidermidis ATCC 35984 after 16 to 18 hrs by broth microdilution method; format: functional
Enterococcus faecium [2] = assay: Antibacterial activity against vancomycin-resistant Enterococcus faecium ATCC 700221 after 16 to 18 hrs by broth microdilution method; format: functional
In short: (§1)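 CLSI broth microdilution in Lysogeny Broth, eleven two-fold dilutions spanning 0.10–100 µM; ~10^5 cells per well from log-phase culture; DMSO vehicle (top 1% v/v). MIC = lowest concentration preventing growth after 16–18 h at 37 °C, supported by OD600; three independent experiments.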

[3] = system: Mycobacterium tuberculosis; assay: Antibacterial activity against Mycobacterium tuberculosis H37Ra ATCC 25177 after 7 days; format: functional; conditions: H37Ra ATCC 25177, 168 h
In short: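 M. tuberculosis H37Ra grown two weeks in Middlebrook 7H9, diluted to OD600 0.01; two-fold serial dilutions 0.024–50 µM (streptomycin positive control, 0.16–340 µM); final DMSO 0.5%. Incubated 7 days at 37 °C; MIC = lowest concentration with no growth, OD600 recorded; three independent experiments.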

HeLa = assay: Cytotoxicity against human HeLa cells after 24 hrs by LDH release assy; format: cell-based
In short: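 HeLa cells in DMEM with 10% FBS at 37 °C, 5% CO2, dosed at 70-80% confluence with compound diluted in medium at 25, 50 and 100 µM for 24 h. Supernatant mixed with LDH reaction mixture, 30 min at room temperature, stopped, A490 read. Triton X-100 (2% v/v) as maximal-release control, medium only as no-death control, DMSO as vehicle. Three independent experiments.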

Enterococcus faecium [4] = assay: Bactericidal activity against vancomycin-resistant Enterococcus faecium ATCC 700221 planktonic cells after 24 hrs by calgary biofilm device method; format: organism-based
In short: (§2)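 Biofilms grown 24 h at 37 °C on Calgary device pegs from mid-log culture diluted 1,000-fold in TSB + 0.5% glucose; washed pegs challenged 24 h at 37 °C with 2-fold serial dilutions. Challenge medium subcultured into fresh TSBG overnight; MBC = concentration without visible turbidity; at least three independent experiments.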

Enterococcus faecium [5] = assay: Induction of biofilm eradication of vancomycin-resistant Enterococcus faecium ATCC 700221 after 24 hrs by calgary biofilm device method; format: functional
In short: (§3)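 Calgary device: biofilms established 24 h at 37 °C from mid-log culture diluted 1,000-fold in TSBG (0.5% glucose), washed, exposed 24 h to 2-fold serial dilutions, then peg lid moved to fresh TSBG for 24 h recovery. MBEC = lowest concentration giving no turbidity; at least three independent experiments.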

[6] = Hemolytic activity in human RBC at 200 uM after 1 hr relative to control; format: ADME, cell-based, Erythrocyte; conditions: red blood cells (erythrocytes), read-out: Activity
In short: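 Human RBCs drawn fresh into EDTA were washed three times in Tris-buffered saline (0.01 M Tris, 0.155 M NaCl, pH 7.2). 2% hRBC suspension was added to compound from DMSO stock, final 200 µM, for 1 h at 37 °C, then centrifuged and supernatant OD405 read. Scaled between DMSO (0%) and Triton X (100%). Three independent experiments.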

Staphylococcus aureus [7] = assay: Antibacterial activity against methicillin-resistant Staphylococcus aureus BAA-1707 after 16 to 18 hrs by broth microdilution method; format: functional; in short: as §1
Staphylococcus aureus [8] = assay: Bactericidal activity against methicillin-resistant Staphylococcus aureus BAA-1707 planktonic cells after 24 hrs by calgary biofilm device method; format: organism-based; in short: as §2
Staphylococcus aureus [9] = assay: Induction of biofilm eradication of methicillin-resistant Staphylococcus aureus BAA-1707 after 24 hrs by calgary biofilm device method; format: functional; in short: as §3
[10] = system: Staphylococcus epidermidis; assay: Bactericidal activity against methicillin-resistant Staphylococcus epidermidis ATCC 35984 planktonic cells after 24 hrs by calgary biofilm device method; format: organism-based; in short: as §2
[11] = system: Staphylococcus epidermidis; assay: Induction of biofilm eradication of methicillin-resistant Staphylococcus epidermidis ATCC 35984 after 24 hrs by calgary biofilm device method; format: functional; in short: as §3
[12] = Half life in human serum by LC-MS analysis; format: ADME, cell-free
In short: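 Human serum pre-warmed to 37 °C, spiked with prodrug from 10 mM DMSO stock plus internal standard, vortexed, then held 1 to 60 min. At each time point, acetonitrile with 0.5% formic acid was added to precipitate proteins. Released active HP was quantified as its ratio to internal standard against standard curves.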

Staphylococcus aureus [13] = assay: Bactericidal activity against methicillin-resistant Staphylococcus aureus 2 planktonic cells after 24 hrs by calgary biofilm device method; format: organism-based; in short: as §2
Staphylococcus aureus [14] = assay: Induction of biofilm eradication of methicillin-resistant Staphylococcus aureus 2 after 24 hrs by calgary biofilm device method; format: functional; in short: as §3

SMILES | MIC [1] [µM] | MIC (Enterococcus faecium [2]) [µM] | IC50 (HeLa) [µM] | hemolysis at 1 h, 200 µM [6] [%] | MIC (Staphylococcus aureus [7]) [µM] | MBC [10] [µM] | further results
Cc1ccc2nc3c(O)c(Br)cc(Br)c3nc2c1 | 0.3 (≈ 0.11 µg/mL) | 2.35 (≈ 0.865 µg/mL) | > 100 | ≤ 1 | – | – | MIC [3]: 6.25 µM (≈ 2.3 µg/mL); MBC (Enterococcus faecium [4]): 12.5 µM (≈ 4.6 µg/mL); MBEC (Enterococcus faecium [5]): 3.13 µM
Cc1cc2nc3c(O)c(Br)cc(Br)c3nc2c(C)c1C | 0.1 (≈ 0.0396 µg/mL) | – | > 100 | 1.3 | 0.59 (≈ 0.234 µg/mL) | 25 (≈ 9.9 µg/mL) | MBC (Staphylococcus aureus [8]): 150 µM (≈ 59.4 µg/mL); MBEC (Staphylococcus aureus [9]): 75 µM; MBEC [11]: 25 µM
COCCOCCOCCOCCOC(=O)Oc1c(Br)cc(Br)c2nc3cc(Oc4ccccc4)ccc3nc12 | 0.075 (≈ 0.051 µg/mL) | 0.3 (≈ 0.204 µg/mL) | – | ≤ 1 | 0.1 (≈ 0.068 µg/mL) | 9.38 (≈ 6.38 µg/mL) | MBC (Staphylococcus aureus [8]): 18.8 µM (≈ 12.8 µg/mL); MBEC (Staphylococcus aureus [9]): 4.69 µM; MBEC (Enterococcus faecium [5]): 1.17 µM; half-life [12]: < 1 min
Oc1ccc(Br)c2nc3cc(Cl)ccc3nc12 | 18.8 (≈ 5.82 µg/mL) | 25 (≈ 7.74 µg/mL) | > 100 | – | – | – | MIC [3]: 6.25 µM (≈ 1.93 µg/mL)
Cc1cc(C)c2nc3c(Br)ccc(O)c3nc2c1 | – | 9.38 (≈ 2.84 µg/mL) | > 100 | – | 4.69 (≈ 1.42 µg/mL) | – | MIC [3]: 50 µM (≈ 15.2 µg/mL)
COCCOCCOCC(=O)Oc1c(Br)cc(Br)c2nc3ccccc3nc12 | – | 3.13 (≈ 1.61 µg/mL) | > 100 | 1.2 | – | 9.38 (≈ 4.82 µg/mL) | MBC (Staphylococcus aureus [8]): 18.8 µM (≈ 9.67 µg/mL); MBEC (Staphylococcus aureus [9]): 75 µM; MBEC [11]: 37.5 µM; MBC (Enterococcus faecium [4]): 6.25 µM (≈ 3.21 µg/mL); half-life [12]: < 1 min
CCOC(=O)c1ccc2nc3c(O)c(Br)cc(Br)c3nc2c1 | – | 2.35 (≈ 1 µg/mL) | – | – | – | – | –
O=C(OCCOCCOCCOCCO)OCOc1c(Br)cc(Br)c2nc3ccccc3nc12 | > 100 | > 100 | > 100 | 2.7 | > 100 | – | half-life [12]: 7.3 min
OC[C@H]1O[C@@H](Oc2c(Br)cc(Br)c3nc4ccccc4nc23)[C@H](O)[C@@H](O)[C@@H]1O | > 100 | > 100 | – | ≤ 1 | > 100 | – | half-life [12]: > 260 min
CCc1ccc2nc3c(O)ccc(Br)c3nc2c1 | 9.38 (≈ 2.84 µg/mL) | 12.5 (≈ 3.79 µg/mL) | > 100 | – | – | – | MIC [3]: 25 µM (≈ 7.58 µg/mL)
CCCc1cn(Cc2ccc3nc4c(OC(C)=O)c(Br)cc(Br)c4nc3c2)nn1 | – | > 100 | – | – | 100 (≈ 51.9 µg/mL) | – | –
CC(=O)N[C@@H](CS)C(=O)O [ACETYLCYSTEINE] | – | – | – | – | – | > 2000 | MBC (Staphylococcus aureus [13]): > 2000 µM; MBEC (Staphylococcus aureus [14]): >2000 µM; MBEC [11]: >2000 µM; MBC (Enterococcus faecium [4]): > 2000 µM; MBEC (Enterococcus faecium [5]): >2000 µM
CCCCCCCCCC(=O)N[C@@H](Cc1c[nH]c2ccccc12)C(=O)N[C@@H](CC(N)=O)C(=O)N[C@@H](CC(=O)O)C(=O)N[C@@H]1C(=O)NCC(=O)N[C@@H](CCCN)C(=O)N[C@@H](CC(=O)O)C(=O)N[C@H](C)C(=O)N[C@@H](CC(=O)O)C(=O)NCC(=O)N[C@H](CO)C(=O)N[C@@H]([C@H](C)CC(=O)O)C(=O)N[C@@H](CC(=O)c2ccccc2N)C(=O)O[C@@H]1C [DAPTOMYCIN] | – | – | – | – | 3.13 (≈ 5.07 µg/mL) | – | MBEC (Staphylococcus aureus [9]): >2000 µM; MBEC (Staphylococcus aureus [14]): >2000 µM
N#CC(C#N)=NNc1cccc(Cl)c1 [CARBONYL CYANIDE M-CHLOROPHENYLHYDRAZONE] | – | – | – | – | – | 31.3 (≈ 6.4 µg/mL) | MBC (Staphylococcus aureus [13]): 31.3 µM (≈ 6.4 µg/mL); MBEC (Staphylococcus aureus [14]): 1000 µM; MBEC [11]: 93.8 µM
CN[C@@H]1[C@H](O[C@H]2[C@H](O[C@H]3[C@H](O)[C@@H](O)[C@H](N=C(N)N)[C@@H](O)[C@@H]3N=C(N)N)O[C@@H](C)[C@]2(O)C=O)O[C@@H](CO)[C@H](O)[C@H]1O [STREPTOMYCIN] | – | – | – | – | – | – | MIC [3]: 1.32 µM (≈ 0.768 µg/mL)
CCCc1ccc2nc3c(O)c(Br)cc(Br)c3nc2c1 | 0.15 (≈ 0.0594 µg/mL) | 3.13 (≈ 1.24 µg/mL) | > 50 | 2.1 | 0.1 (≈ 0.0396 µg/mL) | 25 (≈ 9.9 µg/mL) | MBEC (Staphylococcus aureus [9]): 75 µM; MBC (Enterococcus faecium [4]): 25 µM (≈ 9.9 µg/mL)
CCCCCCCCCC(=O)N[C@@H](Cc1c[nH]c2ccccc12)C(=O)N[C@H](CC(N)=O)C(=O)N[C@@H](CC(=O)O)C(=O)N[C@@H]1C(=O)NCC(=O)N[C@@H](CCCN)C(=O)N[C@@H](CC(=O)O)C(=O)N[C@H](C)C(=O)N[C@@H](CC(=O)O)C(=O)NCC(=O)N[C@H](CO)C(=O)N[C@@H]([C@H](C)CC(=O)O)C(=O)N[C@@H](CC(=O)c2ccccc2N)C(=O)O[C@@H]1C [DAPTOMYCIN] | – | – | – | – | – | – | MBC (Staphylococcus aureus [8]): 125 µM (≈ 203 µg/mL); MBC (Staphylococcus aureus [13]): 62.5 µM (≈ 101 µg/mL)
C[C@H]1c2cccc(O)c2C(=O)C2=C(O)[C@]3(O)C(=O)C(C(N)=O)=C(O)[C@@H](N(C)C)[C@@H]3[C@@H](O)[C@@H]21.O [DOXYCYCLINE] | – | – | – | – | – | – | MBC (Staphylococcus aureus [13]): 2 µM; MBEC (Staphylococcus aureus [14]): 46.9 µM
c1ccc(CN(CCN(Cc2ccccn2)Cc2ccccn2)Cc2ccccn2)nc1 | – | – | – | ≤ 1 | 50 (≈ 21.2 µg/mL) | – | MBC (Staphylococcus aureus [8]): 250 µM (≈ 106 µg/mL); MBEC (Staphylococcus aureus [9]): >2000 µM; MBC (Enterococcus faecium [4]): 188 µM (≈ 79.8 µg/mL); MBEC (Enterococcus faecium [5]): >2000 µM
O=C(OCCSSCCOC(=O)c1ccccc1)OCOc1c(Br)cc(Br)c2nc3ccccc3nc12 | > 100 | > 100 | > 100 | 1.3 | > 100 | – | –
O=C(O)CN(CCN(CC(=O)O)CC(=O)O)CC(=O)O [EDETIC ACID] | – | – | – | – | 25 (≈ 7.31 µg/mL) | 1000 (≈ 292 µg/mL) | MBC (Staphylococcus aureus [8]): > 2000 µM; MBEC (Staphylococcus aureus [9]): >2000 µM; MBC (Staphylococcus aureus [13]): 2000 µM (≈ 584 µg/mL); MBEC (Staphylococcus aureus [14]): >2000 µM; MBEC [11]: >2000 µM
NC(=O)c1cnccn1 [PYRAZINAMIDE] | – | – | – | – | – | – | MBC (Staphylococcus aureus [13]): > 2000 µM; MBEC (Staphylococcus aureus [14]): >2000 µM
COCCOCCOCCOC(=O)OCOc1c(Br)cc(Br)c2nc3ccccc3nc12 | > 100 | > 100 | – | 1.4 | > 100 | – | half-life [12]: 15.8 min
CCOc1ccc2nc3c(O)c(Br)cc(Br)c3nc2c1 | 18.8 (≈ 7.48 µg/mL) | > 100 | – | – | > 100 | – | –
COCCOCCOCCOCCOC(=O)Oc1c(Br)cc(Br)c2nc3cc(Cl)ccc3nc12 | 0.038 (≈ 0.0237 µg/mL) | 0.1 (≈ 0.0623 µg/mL) | > 100 | 1.1 | – | 9.38 (≈ 5.84 µg/mL) | MBC (Staphylococcus aureus [8]): 6.25 µM (≈ 3.89 µg/mL); MBEC [11]: 18.8 µM; half-life [12]: < 1 min
